ChEMBL document CHEMBL1152819, “Evaluation of hexadecyloxypropyl-9-R-[2-(Phosphonomethoxy)propyl]- adenine, CMX157, as a potential treatment for human immunodeficiency virus type 1 and hepatitis B virus infections” (Antimicrob Agents Chemother, 2007)
pEC50: −log10 of the molar value.

What was measured:
[1] = AUC (0 to 24 hrs) in Sprague-Dawley rat at 100 mg/kg, po administered daily for 7 days measured on day 1; format: ADME, organism-based; parameters: time < 24 hr, dose 100 mg/kg, route oral; conditions: plasma
Procedure, shortened: (§1)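 Sprague-Dawley rats, 8–12 weeks old, dosed orally once daily for 7 days and not fasted. Blood taken at 0.5, 1, 2, 4, 12 and 24 h after dosing on days 1 and 7, one rat/sex/time point. Plasma deproteinized, analyte separated by mixed-mode HPLC and quantified by MS/MS, LOQ 1 ng/ml, values below LOQ set to zero. Noncompartmental analysis: Tmax read from plotted data, AUC by linear-log trapezoidal rule.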

Rattus norvegicus [2] = experiment: Toxicity in Sprague-Dawley rat assessed as change in coagulation parameters at 10 to 100 mg/kg, po administered daily for 7 days; format: organism-based; parameters: dose 10-100 mg/kg, route oral; conditions: in vivo, 168 h
Hepatitis B virus [3] = experiment: Antiviral activity against HBV in human HepAD38 cells assessed as intracellular viral DNA levels treated for 3 days measured on day 6 […] by RT-PCR; format: functional, organism-based
Procedure, shortened: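 HepAD38 cells seeded at 5 x 10^5/well, grown 2-3 days with 0.3 µg/ml tetracycline, then induced by PBS wash and tetracycline/G418-free medium with or without compound at 37°C, 5% CO2. Medium changed after 3 days. Intracellular HBV DNA measured on day 6 postinduction by TaqMan real-time PCR against a plasmid standard curve, given as % of mock.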

[4] = AUC (0 to 24 hrs) in Sprague-Dawley rat at 30 mg/kg, po administered daily for 7 days measured on day 1; format: ADME, organism-based; parameters: time < 24 hr, dose 30 mg/kg, route oral; conditions: plasma; procedure, shortened: as §1
[5] = AUC (0 to 24 hrs) in Sprague-Dawley rat at 100 mg/kg, po administered daily for 7 days measured on day 7; format: ADME, organism-based; parameters: time < 24 hr, dose 100 mg/kg, route oral; conditions: plasma
Procedure, shortened: (§2)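 Oral once daily for 7 days, vehicle or 10, 30 or 100 mg/kg/day, Sprague-Dawley rats 8-12 weeks old, not fasted. Plasma sampled 0.5, 1, 2, 4, 12, 24 h after dosing on days 1 and 7 (1 rat/sex/time point). CMX157 and tenofovir measured by HPLC-MS/MS, LOQ 1 ng/ml (values below set to zero). Noncompartmental analysis; Cmax/Tmax by direct observation, AUC by linear-log trapezoidal rule.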

HepG2 = experiment: Cytotoxicity against human HepG2 cells by MTS assay; format: cell-based; conditions: Homo sapiens, HepG2
Procedure, shortened: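 Exponentially growing HepG2 cells (parent hepatoma line); cytostatic effect measured by MTS method.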

[6] = Cytotoxicity against human HepG2(2.2.15) cells after 24 hrs by neutral red uptake assay; format: cell-based; conditions: Homo sapiens, HepG2 2.2.15, 24 h
Procedure, shortened: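 Confluent 2.2.15 cells given nine daily treatments. Neutral red uptake read by absorbance of internalized dye 24 h after the last treatment, three cultures per concentration.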

[7] = Tmax in Sprague-Dawley rat at 100 mg/kg, po administered daily for 7 days measured on day 1; format: ADME, organism-based; parameters: dose 100 mg/kg, route oral; conditions: in vivo; procedure, shortened: as §1
[8] = system: Human immunodeficiency virus 1; experiment: Antiviral activity against HIV1 clade B HT/92/599 isolate in human PBMC assessed as reduction in reverse transcriptase; format: functional, organism-based; conditions: Human immunodeficiency virus 1, clade B
Procedure, shortened: (§3)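 Fresh human PBMCs, seronegative for HIV and HBV, infected with HIV-1 clade B HT/92/599. Antiviral read-out by reverse transcriptase reduction; cytotoxicity by XTT staining. EC50, CC50 and CC50/EC50 taken from data plots, given as mean ± standard deviation of triplicate determinations.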

[9] = Selectivity index, ratio of CC50 for human HepG2 cells to EC50 for HBV
Rattus norvegicus [10] = experiment: Toxicity in Sprague-Dawley rat assessed as change in organ weight at 10 to 100 mg/kg, po administered daily for 7 days; format: organism-based; parameters: dose 10-100 mg/kg, route oral; conditions: in vivo, 168 h
Procedure, shortened: (§4)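 Sprague-Dawley rats (3/sex/group), 8–12 weeks old, given vehicle or 10, 30 or 100 mg/kg/day orally once daily for 7 days. Serum biochemistry, hematology and urinalysis done at day 7. At necropsy, control and high-dose rats examined grossly, organs weighed, and all tissues processed for histopathology.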

Rattus norvegicus [11] = experiment: Toxicity in Sprague-Dawley rat assessed as hematological changes at 10 to 100 mg/kg, po administered daily for 7 days; format: organism-based; parameters: dose 10-100 mg/kg, route oral; conditions: in vivo, 168 h; procedure, shortened: as §4
[12] = Tmax in Sprague-Dawley rat at 10 mg/kg, po administered daily for 7 days measured on day 7; format: ADME, organism-based; parameters: dose 10 mg/kg, route oral; conditions: in vivo; procedure, shortened: as §1
Rattus norvegicus [13] = experiment: Toxicity in Sprague-Dawley rat assessed as change in body weight at 10 to 100 mg/kg, po administered daily for 7 days; format: organism-based; parameters: dose 10-100 mg/kg, route oral; conditions: in vivo, 168 h
Procedure, shortened: (§5)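 Sprague-Dawley rats (3/sex/group), 8–12 weeks old, given vehicle or 10, 30 or 100 mg/kg/day orally once daily for 7 days. Mortality, morbidity, clinical observations, body weight and food consumption recorded daily.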

[14] = AUC (0 to 24 hrs) in Sprague-Dawley rat at 10 mg/kg, po administered daily for 7 days measured on day 7; format: ADME, organism-based; parameters: time < 24 hr, dose 10 mg/kg, route oral; conditions: plasma; procedure, shortened: as §2
[15] = system: Human immunodeficiency virus 1; experiment: Antiviral activity against HIV1 LAI in human MT2 cells assessed as inhibition of p24 antigen production by ELISA; format: functional, organism-based; conditions: Human immunodeficiency virus 1, LAI
Procedure, shortened: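 MT-2 cells in RPMI 1640 with 10% FBS and 10 mM HEPES, infected with HIV-1 LAI at MOI 0.001 TCID50/cell. Incubated with threefold serial dilutions, three wells per dilution. EC50 taken as the concentration inhibiting p24 antigen production by 50%.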

Rattus norvegicus [16] = experiment: Toxicity in Sprague-Dawley rat assessed as ophthalmological changes at 10 to 100 mg/kg, po administered daily for 7 days; format: organism-based; parameters: dose 10-100 mg/kg, route oral; conditions: in vivo, 168 h
[17] = Selectivity index, ratio of CC50 for human PBMC to EC50 for HIV1 clade B HT/92/599 isolate; procedure, shortened: as §3
Rattus norvegicus [18] = experiment: Toxicity in Sprague-Dawley rat assessed as change in gross necroscopy at 10 to 100 mg/kg, po administered daily for 7 days; format: organism-based; parameters: dose 10-100 mg/kg, route oral; conditions: in vivo, 168 h; procedure, shortened: as §4
[19] = Selectivity index, ratio of CC50 for human HepG2(2.2.15) cells to EC50 for HBV
[20] = Tmax in Sprague-Dawley rat at 30 mg/kg, po administered daily for 7 days measured on day 1; format: ADME, organism-based; parameters: dose 30 mg/kg, route oral; conditions: in vivo; procedure, shortened: as §1
[21] = AUC (0 to 24 hrs) in Sprague-Dawley rat at 10 mg/kg, po administered daily for 7 days measured on day 1; format: ADME, organism-based; parameters: time < 24 hr, dose 10 mg/kg, route oral; conditions: plasma; procedure, shortened: as §1
Rattus norvegicus [22] = experiment: Toxicity in Sprague-Dawley rat assessed as change in urinalysis parameters at 10 to 100 mg/kg, po administered daily for 7 days; format: organism-based; parameters: dose 10-100 mg/kg, route oral; conditions: in vivo, 168 h; procedure, shortened: as §4
Rattus norvegicus [23] = experiment: Toxicity in Sprague-Dawley rat assessed as microscopic lesions at 10 to 100 mg/kg, po administered daily for 7 days; format: organism-based; parameters: dose 10-100 mg/kg, route oral; conditions: in vivo, 168 h; procedure, shortened: as §4
[24] = Cytotoxicity against human PBMC by XTT assay; format: cell-based; procedure, shortened: as §3
[25] = Cytotoxicity against human MT2 cells; format: cell-based
Procedure, shortened: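 MT-2 cells in RPMI 1640 with 10% FBS and 10 mM HEPES, exposed to threefold serial drug dilutions. CC50 calculated from cell counts and viability.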

[26] = Tmax in Sprague-Dawley rat at 100 mg/kg, po administered daily for 7 days measured on day 7; format: ADME, organism-based; parameters: dose 100 mg/kg, route oral; conditions: in vivo; procedure, shortened: as §1
Hepatitis B virus [27] = experiment: Antiviral activity against HBV in human HepG2(2.2.15) cells assessed as viral DNA levels treated for 9 days measured after 24 hrs; format: functional, organism-based
Procedure, shortened: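 Confluent 2.2.15 cells in RPMI 1640 with 2% FBS, given nine consecutive daily doses with daily medium change (six cultures per concentration on two replicate plates). HBV DNA quantified by blot hybridization 24 h after the last treatment.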

Rattus norvegicus [28] = experiment: Toxicity in Sprague-Dawley rat assessed as mortality at 10 to 100 mg/kg, po administered daily for 7 days; format: organism-based; parameters: dose 10-100 mg/kg, route oral; conditions: in vivo, 168 h; procedure, shortened: as §5
[29] = Tmax in Sprague-Dawley rat at 30 mg/kg, po administered daily for 7 days measured on day 7; format: ADME, organism-based; parameters: dose 30 mg/kg, route oral; conditions: in vivo; procedure, shortened: as §1
[30] = Elimination half life in Sprague-Dawley rat at 100 mg/kg, po administered daily for 7 days measured on day 1; format: ADME, organism-based; parameters: dose 100 mg/kg, route oral; conditions: in vivo, read-out: beta t1/2 (converted); procedure, shortened: as §2
[31] = Elimination half life in Sprague-Dawley rat at 100 mg/kg, po administered daily for 7 days measured on day 7; format: ADME, organism-based; parameters: dose 100 mg/kg, route oral; conditions: in vivo, read-out: beta t1/2 (converted); procedure, shortened: as §2
Rattus norvegicus [32] = experiment: Toxicity in Sprague-Dawley rat assessed as change in food consumption at 10 to 100 mg/kg, po administered daily for 7 days; format: organism-based; parameters: dose 10-100 mg/kg, route oral; conditions: in vivo, 168 h; procedure, shortened: as §5
[33] = Tmax in Sprague-Dawley rat at 10 mg/kg, po administered daily for 7 days measured on day 1; format: ADME, organism-based; parameters: dose 10 mg/kg, route oral; conditions: in vivo; procedure, shortened: as §1
Rattus norvegicus [34] = experiment: Toxicity in Sprague-Dawley rat assessed as change in erythrocyte morphology at 10 to 100 mg/kg, po administered daily for 7 days; format: organism-based; parameters: dose 10-100 mg/kg, route oral; conditions: in vivo, 168 h
Rattus norvegicus [35] = experiment: Toxicity in Sprague-Dawley rat assessed as change in clinical chemistry parameters at 10 to 100 mg/kg, po administered daily for 7 days; format: organism-based; parameters: dose 10-100 mg/kg, route oral; conditions: in vivo, 168 h; procedure, shortened: as §4
[36] = Selectivity index, ratio of CC50 for human MT2 cells to EC50 for HIV1 LAI; format: toxicity, cell-based; conditions: read-out: Ratio CC50/EC50
[37] = AUC (0 to 24 hrs) in Sprague-Dawley rat at 30 mg/kg, po administered daily for 7 days measured on day 7; format: ADME, organism-based; parameters: time < 24 hr, dose 30 mg/kg, route oral; conditions: plasma; procedure, shortened: as §2

CCCCCCCCCCCCCCCCOCCCOP(=O)(O)CO[C@H](C)Cn1cnc2c(N)ncnc21 [TENOFOVIR EXALIDEX]
AUC(0-t) at 24 h [1]: 5410 ng·h/mL
Activity (Rattus norvegicus [2]): Non-toxic
pEC50 (Hepatitis B virus [3]): 6.31
AUC(0-t) at 24 h [4]: 1830 ng·h/mL
AUC at 24 h [5]: 8410 ng·h/mL
pEC50 (HepG2): < 4.73
pEC50 [6]: < 3.52
Tmax [7]: 2 h
pEC50 [8]: 7.92
Ratio CC50/EC50 [9]: 38.4
Activity (Rattus norvegicus [10]): Non-toxic
Activity (Rattus norvegicus [11]): Non-toxic
Tmax [12]: 0.5 h
Activity (Rattus norvegicus [13]): Non-toxic
AUC at 24 h [14]: 435 ng·h/mL
pEC50 [15]: > 11.00
Activity (Rattus norvegicus [16]): Non-toxic
Ratio CC50/EC50 [17]: 12000
Activity (Rattus norvegicus [18]): Non-toxic
Ratio CC50/EC50 [19]: >187.5
Tmax [20]: 2 h
AUC(0-t) at 24 h [21]: 442 ng·h/mL
Activity (Rattus norvegicus [22]): Non-toxic
Activity (Rattus norvegicus [23]): Non-toxic
CC50 [24]: 144000 nM
CC50 [25]: 54000 nM
Tmax [26]: 2 h
pEC50 (Hepatitis B virus [27]): 5.80
Activity (Rattus norvegicus [28]): Non-toxic
Tmax [29]: 1 h
half-life [30]: 2.5 h
half-life [31]: 1.6 h
Activity (Rattus norvegicus [32]): Non-toxic
Tmax [33]: 0.5 h
Activity (Rattus norvegicus [34]): Non-toxic
Activity (Rattus norvegicus [35]): Non-toxic
selectivity ratio [36]: > 5.4e+06
AUC at 24 h [37]: 1540 ng·h/mL
